Source: PMC9055920 (RSC Advances, 2020)
Like-named read-outs stand apart in the source and are kept apart here.

Experiments:
α-glucosidase [1] = biological target: T1, α-glucosidase (Saccharomyces cerevisiae, UniProt P53341); test: Kinetic analysis of inhibitory type; assay type: biochemical; details: Lineweaver–Burk plots
α-glucosidase [2] = details: cited from earlier work
α-glucosidase [3] = biological target: T1, α-glucosidase; test: Fluorescence quenching and thermodynamic analysis; assay type: binding; details: for ΔH° enthalpy change / ΔS° entropy change: van't Hoff plot over 298, 304, 310 K
[4] = biological target: Saccharomyces cerevisiae α-glucosidase (Saccharomyces cerevisiae, UniProt P53341); test: α-Glucosidase enzyme activity; assay type: biochemical; details: at the concentration of 125 μmol L^−1
Saccharomyces cerevisiae α-glucosidase, sequence (P53341 whole entry): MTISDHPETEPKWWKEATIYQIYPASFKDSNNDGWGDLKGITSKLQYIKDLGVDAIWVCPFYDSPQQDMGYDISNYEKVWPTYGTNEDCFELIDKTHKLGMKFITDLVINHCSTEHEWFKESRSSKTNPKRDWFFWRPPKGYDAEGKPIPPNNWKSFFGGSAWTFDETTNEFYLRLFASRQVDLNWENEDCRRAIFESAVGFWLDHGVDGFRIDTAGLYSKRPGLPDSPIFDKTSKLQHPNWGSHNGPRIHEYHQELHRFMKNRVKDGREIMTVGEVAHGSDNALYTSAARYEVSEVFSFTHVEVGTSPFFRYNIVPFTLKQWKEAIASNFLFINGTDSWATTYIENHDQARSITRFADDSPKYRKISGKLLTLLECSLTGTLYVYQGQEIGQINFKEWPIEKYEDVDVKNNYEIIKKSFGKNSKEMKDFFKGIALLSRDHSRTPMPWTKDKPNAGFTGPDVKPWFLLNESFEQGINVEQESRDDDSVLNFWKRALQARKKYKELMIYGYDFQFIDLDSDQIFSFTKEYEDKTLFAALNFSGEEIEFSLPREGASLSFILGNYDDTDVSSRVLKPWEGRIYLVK

α-glucosidase [5] = biological target: T1, α-glucosidase; test: CD spectroscopy of secondary structure
Summary of the method: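 Far-UV CD spectra (190–250 nm) were recorded for S. cerevisiae α-glucosidase held at 2 μmol L−1, with test flavonol added at flavonol:enzyme molar ratios of 0:1, 40:1 and 80:1. Each spectrum was averaged over three scans under constant nitrogen flush, and the buffer signal was subtracted. Experiments were done in triplicate.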

α-glucosidase [6] = biological target: T1, α-glucosidase; test: Reversibility, plots of v vs. [α-glucosidase]; assay type: biochemical; details: myricetin 0–6.25 × 10^−5 mol L^−1, c(pNPG) = 3.13 × 10^−4 mol L^−1
[7] = clinically used antidiabetic drugs
[8] = natural α-glucosidase inhibitors
[9] = molar ratio of myricetin to α-glucosidase 40 : 1
[10] = molar ratio of myricetin to α-glucosidase 80 : 1

T1 sequence (P53341 whole entry): as above

Row | Inhibitory type (α-glucosidase [1]) | Ksv, Stern–Volmer quenching constant (α-glucosidase [3]; 298 K) | n, number of binding sites per protein molecule (α-glucosidase [3]; 298 K) | ΔG° free energy change (α-glucosidase [3]; 298 K) | Ksv, Stern–Volmer quenching constant (α-glucosidase [3]; 304 K) | n, number of binding sites per protein molecule (α-glucosidase [3]; 304 K) | ΔG° free energy change (α-glucosidase [3]; 304 K) | n, number of binding sites per protein molecule (α-glucosidase [3]; 310 K) | ΔG° free energy change (α-glucosidase [3]; 310 K) | ΔH° enthalpy change (α-glucosidase [3]) | ΔS° entropy change (α-glucosidase [3]) | Structure (SMILES) | type of α-glucosidase inhibition (reported) (α-glucosidase [2]; [7]) | type of α-glucosidase inhibition (reported) (α-glucosidase [2]; [8]) | other results
1 | Competitive |  |  |  |  |  |  |  |  |  |  | C[C@H]1O[C@H](O[C@H]2[C@H](O)[C@@H](O)[C@@H](O[C@H]3[C@H](O)[C@@H](O)C(O)O[C@@H]3CO)O[C@@H]2CO)[C@H](O)[C@@H](O)[C@@H]1N[C@H]1C=C(CO)[C@@H](O)[C@H](O)[C@H]1O (stereo partly drawn) [acarbose, reference compound] | competitive inhibitors |  | 
2 |  |  |  |  |  |  |  |  |  |  |  | O=c1c(O)c(-c2ccccc2)oc2cc(O)cc(O)c12 [galangin] |  | mixed-type | 
3 |  |  |  |  |  |  |  |  |  |  |  | O=c1c(-c2ccc(O)cc2)coc2cc(O)cc(O)c12 [genistein] |  | mixed-type | 
4 | Mixed-type | 9.91 ± 0.08 ×10^4 L mol^−1 | 0.87 ± 0.01 | -6.938 ± 0.0072 kcal/mol | 8.81 ± 0.05 ×10^4 L mol^−1 | 0.93 ± 0.01 | -7.032 ± 0.0024 kcal/mol | 0.98 ± 0.01 | -7.122 ± 0.0048 kcal/mol | -2.32 ± 0.237 kcal/mol | 64.84 ± 3.25 J mol^−1K^−1 | O=c1c(O)c(-c2ccc(O)cc2)oc2cc(O)cc(O)c12 [kaempferol] |  |  | Ksv, Stern–Volmer quenching constant (α-glucosidase [3]; 310 K): 8.04 ± 0.02 ×10^4 L mol^−1; inhibition of the activity of α-glucosidase [4]: approximately 60%
5 |  |  |  |  |  |  |  |  |  |  |  | O=c1cc(-c2ccc(O)c(O)c2)oc2cc(O)cc(O)c12 [luteolin] |  | mixed-type | 
6 |  |  |  |  |  |  |  |  |  |  |  | OCCN1C[C@H](O)[C@@H](O)[C@H](O)[C@H]1CO [miglitol] | competitive inhibitors |  | 
7 |  |  |  |  |  |  |  |  |  |  |  | O=c1c(O)c(-c2ccc(O)cc2O)oc2cc(O)cc(O)c12 [morin] |  | mixed-type | 
8 | Mixed-type | 14.26 ± 0.03 ×10^4 L mol^−1 | 0.99 ± 0.01 | -7.012 ± 0.012 kcal/mol | 13.81 ± 0.04 ×10^4 L mol^−1 | 1.04 ± 0.01 | -7.075 ± 0.0096 kcal/mol | 1.06 ± 0.01 | -7.139 ± 0.0096 kcal/mol | -3.862 ± 0.136 kcal/mol | 44.22 ± 1.17 J mol^−1K^−1 | O=c1c(O)c(-c2cc(O)c(O)c(O)c2)oc2cc(O)cc(O)c12 [myricetin] |  |  | random coil percentage of α-glucosidase (α-glucosidase [5]; [9]): 28.0%; α-helix content of α-glucosidase (α-glucosidase [5]; [9]): 17.6%; β-sheet proportion of α-glucosidase (α-glucosidase [5]; [9]): 45.7%; β-turn content of α-glucosidase (α-glucosidase [5]; [9]): 8.7%; random coil percentage of α-glucosidase (α-glucosidase [5]; [10]): 28.2%; α-helix content of α-glucosidase (α-glucosidase [5]; [10]): 15.5%; β-sheet proportion of α-glucosidase (α-glucosidase [5]; [10]): 49.9%; β-turn content of α-glucosidase (α-glucosidase [5]; [10]): 6.4%; Ksv, Stern–Volmer quenching constant (α-glucosidase [3]; 310 K): 13.05 ± 0.03 ×10^4 L mol^−1; reversibility of inhibition (α-glucosidase [6]): reversible inhibitor
9 | Mixed-type | 11.42 ± 0.06 ×10^4 L mol^−1 | 0.97 ± 0.01 | -6.948 ± 0.0072 kcal/mol | 11.20 ± 0.06 ×10^4 L mol^−1 | 0.99 ± 0.01 | -7.027 ± 0.0072 kcal/mol | 1.01 ± 0.01 | -7.108 ± 0.0096 kcal/mol | -2.923 ± 0.234 kcal/mol | 56.51 ± 3.27 J mol^−1K^−1 | O=c1c(O)c(-c2ccc(O)c(O)c2)oc2cc(O)cc(O)c12 [quercetin] |  |  | inhibition of the activity of α-glucosidase [4]: approximately 75%
10 |  |  |  |  |  |  |  |  |  |  |  | OCC(CO)N[C@H]1C[C@](O)(CO)[C@@H](O)[C@H](O)[C@H]1O [voglibose] | competitive inhibitors |  | 
